# Measured values from ChEMBL document CHEMBL3877293, “Synthesis and Antineoplastic Evaluation of Novel Unsymmetrical 1,3,4-Oxadiazoles” (J Med Chem, 2016).
# Activity calls are given as the source filed them. The rule behind the calls is not given here.
# Legend:
# A549 = assay: Increase in p53 expression in human A549 cells at 1 uM after 24 hrs by immunoblot method relative to control; type: functional
# Summary of the method: (§1)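 After 24 h treatment at 1 μM, cells lysed in Tris pH 8/NaCl/glycerol/NP-40/EDTA buffer with protease inhibitors. Equal lysate amounts run on 10% SDS gels, blotted to nitrocellulose, probed for p53 with GAPDH as loading control, detected by enhanced chemiluminescence. Bands quantified by densitometry against GAPDH and compared with untreated cells; three independent experiments.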
# MCF7 [1] = assay: Antiproliferative activity against human MCF7 cells at 0.5 uM after 72 hrs in presence of MRP1 inhibitor reversan by XTT assay relative to control; type: functional, cell-based
# Summary of the method: (§2)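 Mcf7 cells treated after 24 h for 72 h at 37 °C, 5% CO2 with test compound at 0.5 μM alone or combined with harmine (1, 3, 5 μM) or reversan (5, 15, 25 μM). XTT was added for 4 h at 37 °C, absorbance read at 490 nm, and viability compared with control.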
# [2] = Cell cycle arrest in human MCF7 cells assessed as G1 phase accumulation at 1 uM treated for 24 hrs followed by compound washout measured after 24 hrs by propidium iodide staining based flow cytometry (reference value: 61.4%); type: functional
# SH-SY5Y = assay: Disruption of beta-tubulin network in human SH-SY5Y cells assessed as pyknotic nuclei at 1 uM after 24 hrs by DAPI staining based immunofluorescence microscopic analysis; type: cell-based
# Summary of the method: (§3)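 Cells seeded on glass coverslips (1 x 10^5/well), treated 24 h, fixed in 4% paraformaldehyde 15 min, permeabilized with 0.5% Triton X-100, blocked in 5% BSA/PBS, stained overnight at 4 °C with anti-β-tubulin (1:200) then fluorescent secondary antibody; nuclei counterstained with DAPI; microtubule organization and nuclear morphology examined by fluorescence microscopy.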
# [3] = Cell cycle arrest in human NB1 hTERT cells assessed as G2/M phase accumulation at 1 uM after 24 hrs by propidium iodide staining based flow cytometry (reference value: 35.7%); type: functional
# [4] = Disruption of beta-tubulin network in human MCF7 cells assessed as uneven distribution around nuclei at 1 uM after 24 hrs by DAPI staining based immunofluorescence microscopic analysis; type: cell-based; summary of the method: as §3
# MCF7 [5] = assay: Disruption of beta-tubulin network in human MCF7 cells assessed as induction of micronucleated cells at 1 uM after 24 hrs by DAPI staining based immunofluorescence microscopic analysis; type: cell-based; summary of the method: as §3
# [6] = Effect on p53 expression in human NB-1 cells at 1 uM after 24 hrs by immunoblot method; type: cell-based; settings: nb1, 24 h; summary of the method: as §1
# [7] = Cell cycle arrest in human T98G cells assessed as subG1 phase accumulation at 1 uM after 24 hrs by propidium iodide staining based flow cytometry relative to DMSO control; type: functional
# [8] = Cell cycle arrest in human NB1 hTERT cells assessed as S phase accumulation at 1 uM after 72 hrs by propidium iodide staining based flow cytometry (reference value: 3.6%); type: functional
# [9] = Cell cycle arrest in human NB-1 cells assessed as S phase accumulation at 1 uM after 48 hrs by propidium iodide staining based flow cytometry (reference value: 1.7%); settings: nb1, 48 h
# [10] = Cell cycle arrest in human NB1 hTERT cells assessed as sub G1 phase accumulation at 1 uM after 72 hrs by propidium iodide staining based flow cytometry relative to control; type: functional
# [11] = Cell cycle arrest in human NB1 hTERT cells assessed as S phase accumulation at 1 uM after 24 hrs by propidium iodide staining based flow cytometry (reference value: 11.8%); type: functional
# [12] = Cell cycle arrest in human NB1 hTERT cells assessed as G1 phase accumulation at 1 uM after 72 hrs by propidium iodide staining based flow cytometry (reference value: 72.5%); type: functional
# [13] = Cell cycle arrest in human LAN1 cells assessed as S phase accumulation at 1 uM after 24 hrs by propidium iodide staining based flow cytometry (reference value: 23.5 +/- 1.32%); type: functional
# HeLa [14] = assay: Induction of apoptosis in human HeLa cells assessed as necrotic cells at 5 uM after 48 hrs by Annexin-V FITC/propidium iodide staining based flow cytometry (reference value: 2.3%); type: functional
# [15] = Cell cycle arrest in human LAN1 cells assessed as G2/M phase accumulation at 1 uM after 24 hrs by propidium iodide staining based flow cytometry (reference value: 26.2 +/- 1.92%); type: functional
# [16] = Cell cycle arrest in human NB-1 cells assessed as G1 phase accumulation at 1 uM after 24 hrs by propidium iodide staining based flow cytometry (reference value: 75%); settings: nb1, 24 h
# [17] = Induction of apoptosis in human NB1 hTERT cells assessed as early apoptotic cells at 5 uM after 72 hrs by Annexin-V FITC/propidium iodide staining based flow cytometry (reference value: 0.6%); type: functional
# HeLa [18] = assay: Induction of apoptosis in human HeLa cells assessed as early apoptotic cells at 5 uM after 48 hrs by Annexin-V FITC/propidium iodide staining based flow cytometry (reference value: 1.6%); type: functional
# [19] = Cell cycle arrest in human SK-N-AS cells assessed as G2/M phase accumulation at 1 uM after 24 hrs by propidium iodide staining based flow cytometry (reference value: 25.2 +/- 1.32%); type: functional
# [20] = Cell cycle arrest in human MCF7 cells assessed as G2/M phase accumulation at 1 uM treated for 24 hrs followed by compound washout measured after 24 hrs by propidium iodide staining based flow cytometry (reference value: 26.4%); type: functional
# [21] = Cell cycle arrest in human SK-N-AS cells assessed as G1 phase accumulation at 1 uM after 24 hrs by propidium iodide staining based flow cytometry (reference value: 51.5 +/- 1.39%); type: functional
# [22] = Cell cycle arrest in human NCI-H1299 cells assessed as S phase accumulation at 1 uM after 48 hrs by propidium iodide staining based flow cytometry (reference value: 7.2%); type: functional
# [23] = Antiproliferative activity against human MCF7 cells at 0.5 uM after 72 hrs in presence of 5 uM BCRP inhibitor harmine by XTT assay relative to control; type: functional; summary of the method: as §2
# [24] = Induction of apoptosis in human NB1 hTERT cells assessed as live cells at 5 uM after 72 hrs by Annexin-V FITC/propidium iodide staining based flow cytometry (reference value: 93.2%); type: functional
# [25] = Cell cycle arrest in human NCI-H1299 cells assessed as G2/M phase accumulation at 1 uM after 24 hrs by propidium iodide staining based flow cytometry (reference value: 22.2 +/- 1.74%); type: functional
# [26] = Cell cycle arrest in human MCF7 cells assessed as G2/M phase accumulation at 1 uM after 144 hrs by propidium iodide staining based flow cytometry (reference value: 16.3%); type: functional
# [27] = Cell cycle arrest in human A549 cells assessed as subG1 phase accumulation at 1 uM after 24 hrs by propidium iodide staining based flow cytometry relative to DMSO control; type: functional
# HeLa [28] = assay: Disruption of beta-tubulin network in human HeLa cells assessed as induction of abnormal cell division at 1 uM after 24 hrs by DAPI staining based immunofluorescence microscopic analysis
# [29] = Cell cycle arrest in human NB1 hTERT cells assessed as G2/M phase accumulation at 1 uM after 48 hrs by propidium iodide staining based flow cytometry (reference value: 27.2%); type: functional
smiles,measurement,setting,value
Cc1[nH]c2c(c1-c1nnc(-c3ccccc3)o1)Cc1ccccc1-2,fold change (FC),A549,2 - 3
same,Activity,MCF7 [1],Active
same,Activity,[2],56.8%
same,Activity,SH-SY5Y,Active
same,Activity,[3],28.9%
same,Activity,[4],Active
same,Activity,MCF7 [5],Active
same,Activity,[6],Non-Toxic
same,Activity,[7],16.8%
same,Activity,[8],8.3%
same,Activity,[9],2.4%
same,Activity,[10],25.3%
same,Activity,[11],12.3%
same,Activity,[12],45.6%
same,Activity,[13],5.6%
same,Activity,HeLa [14],4.3%
same,Activity,[15],82.6%
same,Activity,[16],73%
same,Activity,[17],3.8%
same,Activity,HeLa [18],4.6%
same,Activity,[19],73%
same,Activity,[20],31.7%
same,Activity,[21],10.8%
same,Activity,[22],9.7%
same,Activity,[23],40%
same,Activity,[24],81%
same,Activity,[25],74.6%
same,Activity,[26],79.9%
same,Activity,[27],13.8%
same,Activity,HeLa [28],Active
same,Activity,[29],23.1%
